What was measured:
Human betaherpesvirus 5 [1] = assay: (§1) Tested in vitro against HCMV AD-169 strain in MRC-5 cells; format: functional, organism-based; settings: Human betaherpesvirus 5, MRC5
Procedure, shortened: (§2)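 Plaque reduction assay against HCMV strain AD-169 in MRC-5 cells, giving a 50% inhibitory concentration. The top concentration tested was 100 μM, and inactivity there is scored NA.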

Human alphaherpesvirus 2 [2] = assay: (§3) Tested in vitro against HSV 2 G strain in vero cells; format: functional, organism-based; settings: Human alphaherpesvirus 2, Vero
Procedure, shortened: (§4)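 Plaque reduction assay against HSV-2 strain G in Vero cells, giving a 50% inhibitory concentration. The top concentration tested was 100 μM, and inactivity there is scored NA.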

[3] = as §1; format: ADME, organism-based, MRC5; settings: human betaherpesvirus 5, MRC-5 cells; read-out: TC50 (the source's name)
[4] = system: Human immunodeficiency virus 1; assay: Tested in vitro against human immunodeficiency virus (HIV) infected CEM cells using XTT assay (LAV-BRU strain); format: functional, organism-based; settings: Human immunodeficiency virus 1, CCRF-CEM
Procedure, shortened: (§5)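 Anti-HIV XTT assay in HIV-infected CEM cells, using the LAV-BRU or HIV-HRF strain as the line names. The value is the 50% inhibitory concentration. The top concentration tested was 100 μM, and inactivity there is scored NA.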

[5] = Ratio between TC50 against human immunodeficiency virus infected CEM cells and IC50 against CEM cells; format: functional, CCRF-CEM
Procedure, shortened: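 Selectivity index is TC50 divided by IC50. TC50 is the 50% toxic concentration from the XTT assay in CEM cells. IC50 is the 50% inhibitory concentration from the XTT assay in HIV-infected CEM cells.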

[6] = as §3; format: organism-based; settings: human alphaherpesvirus 2, Vero cells; read-out: TC50 (the source's name)
[7] = Toxic concentration, in CEM cells estimated by the XTT assay; format: toxicity, cell-based; settings: human, CCRF-CEM (CEM) cells; read-out: TC50 (the source's name)
Human betaherpesvirus 5 [8] = assay: Tested in vitro against HCMV from WI-38 cells; NA= not active at 100 uM as determined in WI-38 cells; format: functional, organism-based
[9] = Tested in vitro against HCMV from WI-38 cells; format: organism-based; settings: human betaherpesvirus 5, WI-38 cells; read-out: TC50 (the source's name)
[10] = system: Human immunodeficiency virus 1; assay: Tested in vitro against human immunodeficiency virus (HIV) infected CEM cells using XTT assay (HIV-HRF strain); format: functional, organism-based; settings: Human immunodeficiency virus 1, CCRF-CEM; procedure, shortened: as §5
CCRF-CEM = assay: Cell growth toxicity against CEM cells after treatment with compound for 72 hours; format: functional; settings: Homo sapiens
Procedure, shortened: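 Cytotoxicity in CEM cells: cells counted after 72 h drug exposure; the value is the concentration giving 50% cell growth toxicity.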

Human alphaherpesvirus 2 [11] = assay: Tested in vitro against HSV 2 G strain in vero cells; NA= not active at 100 uM; format: functional, organism-based; procedure, shortened: as §4
Human betaherpesvirus 5 [12] = assay: Tested in vitro against HCMV from WI-38 cells; NA= not active at 100 uM; format: functional, organism-based
[13] = system: Human immunodeficiency virus 1; assay: Tested in vitro against human immunodeficiency virus (HIV) infected CEM cells using XTT assay (HIV-HRF strain); NA = not active at 100 uM; format: functional, organism-based; settings: ccrf-cem; procedure, shortened: as §5
Human alphaherpesvirus 2 [14] = assay: Tested in vitro against HSV 2 from WI-38 cells; NA= not active at 100 uM; format: functional, organism-based
[15] = Tested in vitro against HSV 2 from Wi-38 cells; format: organism-based; settings: human alphaherpesvirus 2, WI-38 cells; read-out: TC50 (the source's name)
[16] = system: Human immunodeficiency virus 1; assay: Tested in vitro against human immunodeficiency virus (HIV) infected CEM cells using XTT assay (LAV-BRU strain); NA = not active at 100 uM; format: functional, organism-based; settings: ccrf-cem; procedure, shortened: as §5
[17] = Tested in vitro against HSV 2 from WI-38 cells; format: organism-based; settings: human alphaherpesvirus 2, WI-38 cells; read-out: TC50 (the source's name)
Human alphaherpesvirus 2 [18] = assay: as §3; format: functional, organism-based, herpes simplex virus; settings: Human alphaherpesvirus 2, Vero; procedure, shortened: as §4
Human betaherpesvirus 5 [19] = assay: Tested in vitro against HCMV AD-169 strain in MRC-5 cells; NA= not active at 100 uM; format: functional, organism-based; settings: mrc5; procedure, shortened: as §2

`Nc1nc(O)c2ncn(CC(CO)OCP(=O)(O)O)c2n1` (single isomer, unassigned; form 2) showed an IC50 (Human betaherpesvirus 5 [1]) of 0.8 µM, an IC50 (Human alphaherpesvirus 2 [2]) of 99 µM and a CC50 [3] greater than 310 µM. It also gave an IC50 [4] greater than 500 µM, a Selectivity index [5] of less than 1 and a CC50 [6] greater than 310 µM.
With `C=C[C@H](Cn1cnc2c(O)nc(N)nc21)OCP(=O)(O)O` the CC50 [7] was greater than 1000 µM, the IC50 (Human betaherpesvirus 5 [8]) was “Not Active” and the CC50 [9] was greater than 300 µM. The Selectivity index [5] was greater than 77, the IC50 [10] was 13 µM and the CC50 (CCRF-CEM) was greater than 1590 µM.
Compound `Nc1nc(O)c2ncn(CC(CF)OCP(=O)(O)O)c2n1` (single isomer, unassigned; form 2) has a CC50 [7] greater than 500 µM, an IC50 (Human betaherpesvirus 5 [1]) of 150 µM and a CC50 [3] greater than 310 µM. The IC50 [4] was 7 µM, the Selectivity index [5] was greater than 71 and the CC50 (CCRF-CEM) was 93 µM. The CC50 [6] was greater than 310 µM.
In the case of `Nc1nc(O)c2ncn(CC(CCl)OCP(=O)(O)O)c2n1` (single isomer, unassigned; form 1), the CC50 [7] is reported as greater than 500 µM, the IC50 (Human betaherpesvirus 5 [1]) is reported as 51 µM and the CC50 [3] is reported as greater than 300 µM. The IC50 (Human alphaherpesvirus 2 [11]) was “Not Active”, the IC50 [4] was 45 µM and the Selectivity index [5] was greater than 11. It also gave a CC50 (CCRF-CEM) of 870 µM and a CC50 [6] greater than 300 µM.
With `Nc1nc(O)c2ncn(C[C@H](OCP(=O)(O)O)C3CC3)c2n1` the CC50 [7] was greater than 1000 µM, the CC50 [9] was greater than 300 µM and the IC50 (Human betaherpesvirus 5 [12]) was “Not Active”. For the same compound, the IC50 [13] was “Not Active”, the IC50 (Human alphaherpesvirus 2 [14]) was “Not Active” and the CC50 [15] was greater than 300 µM.
For `[N-]=[N+]=NCC(Cn1cnc2c(O)nc(N)nc21)OCP(=O)(O)O` (single isomer, unassigned; form 2), the CC50 [7] was greater than 1000 µM, the IC50 (Human betaherpesvirus 5 [1]) was 15 µM and the CC50 [3] was greater than 300 µM. For the same compound, the IC50 (Human alphaherpesvirus 2 [11]) was “Not Active”, the Selectivity index [5] was greater than 20 and the IC50 [10] was 51 µM. It also gave a CC50 (CCRF-CEM) of 134 µM and a CC50 [6] greater than 300 µM.
Compound `[N-]=[N+]=NCC(Cn1cnc2c(O)nc(N)nc21)OCP(=O)(O)O` (single isomer, unassigned; form 1) has a CC50 [7] greater than 1000 µM, an IC50 (Human betaherpesvirus 5 [1]) of 33 µM and a CC50 [3] greater than 300 µM. The IC50 (Human alphaherpesvirus 2 [11]) was “Not Active”, the Selectivity index [5] was greater than 200 and the IC50 [10] was 5 µM. For the same compound, the CC50 (CCRF-CEM) was greater than 1400 µM and the CC50 [6] was greater than 300 µM.
With `Nc1nc(O)c2ncn(C[C@@H](CCO)OCP(=O)(O)O)c2n1` the CC50 [7] was greater than 450 µM, the IC50 [16] was “Not Active” and the IC50 (Human alphaherpesvirus 2 [11]) was “Not Active”. For the same compound, the CC50 [6] was 300 µM.
In the case of `CC[C@H](Cn1cnc2c(O)nc(N)nc21)OCP(=O)(O)O`, the CC50 [7] is reported as 1000 µM, the CC50 [9] is reported as greater than 300 µM and the IC50 (Human betaherpesvirus 5 [12]) is reported as “Not Active”. For the same compound, the Selectivity index [5] was 19, the CC50 [17] was greater than 300 µM and the IC50 [10] was 54 µM. For the same compound, the IC50 (Human alphaherpesvirus 2 [14]) was “Not Active”.
In the case of `Nc1nc2c(ncn2CC(CO)OCP(=O)(O)O)c(=O)[nH]1` (single isomer, unassigned; form 1), the CC50 [7] is reported as greater than 500 µM, the IC50 (Human betaherpesvirus 5 [1]) is reported as 1.6 µM and the CC50 [3] is reported as greater than 310 µM. For the same compound, the IC50 [4] was 500 µM, the Selectivity index [5] was greater than 1 and the CC50 [6] was greater than 310 µM. The IC50 (Human alphaherpesvirus 2 [18]) was 97 µM.
For `Nc1nc(O)c2ncn(CC(CCl)OCP(=O)(O)O)c2n1` (single isomer, unassigned; form 2), the CC50 [7] was greater than 500 µM, the IC50 (Human betaherpesvirus 5 [1]) was 112 µM and the CC50 [3] was 300 µM. For the same compound, the IC50 (Human alphaherpesvirus 2 [11]) was “Not Active”, the IC50 [4] was 50 µM and the Selectivity index [5] was greater than 10. For the same compound, the CC50 (CCRF-CEM) was greater than 1500 µM and the CC50 [6] was 300 µM.
For `Nc1nc(O)c2ncn(C[C@H](CCO)OCP(=O)(O)O)c2n1`, the CC50 [7] was greater than 500 µM, the IC50 [16] was “Not Active” and the IC50 (Human betaherpesvirus 5 [1]) was 162 µM. The CC50 [3] was greater than 300 µM, the IC50 (Human alphaherpesvirus 2 [11]) was “Not Active” and the CC50 [6] was 300 µM.
`Nc1nc2c(ncn2CCOCP(=O)(O)O)c(=O)[nH]1` [GS-438] showed an IC50 (Human betaherpesvirus 5 [1]) of 0.09 µM, an IC50 (Human alphaherpesvirus 2 [2]) of 1.1 µM and a CC50 [3] of 30 µM. For the same compound, the IC50 [4] was 0.2 µM, the Selectivity index [5] was 75 and the CC50 (CCRF-CEM) was 0.2 µM. It also gave a CC50 [6] of 17 µM.
With `C[C@H](Cn1cnc2c(O)nc(N)nc21)OCP(=O)(O)O` the CC50 [7] was greater than 500 µM, the IC50 (Human betaherpesvirus 5 [1]) was 16 µM and the IC50 (Human alphaherpesvirus 2 [2]) was 82 µM. For the same compound, the CC50 [3] was greater than 330 µM, the IC50 [4] was 1 µM and the Selectivity index [5] was greater than 500. It also gave a CC50 (CCRF-CEM) of 180 µM and a CC50 [6] greater than 330 µM.
With `Nc1nc(O)c2ncn(CC(CF)OCP(=O)(O)O)c2n1` (single isomer, unassigned; form 1) the CC50 [7] was greater than 500 µM, the IC50 (Human betaherpesvirus 5 [1]) was 136 µM and the CC50 [3] was greater than 310 µM. The IC50 [4] was 8 µM, the Selectivity index [5] was greater than 63 and the CC50 (CCRF-CEM) was 427 µM. For the same compound, the CC50 [6] was greater than 310 µM.
For `Nc1nc(O)c2ncn(C[C@H](CCF)OCP(=O)(O)O)c2n1`, the CC50 [7] was greater than 500 µM, the IC50 [16] was “Not Active” and the IC50 (Human betaherpesvirus 5 [19]) was “Not Active”. For the same compound, the CC50 [3] was 300 µM, the IC50 (Human alphaherpesvirus 2 [11]) was “Not Active” and the CC50 [6] was 300 µM.
In the case of `C=C[C@@H](Cn1cnc2c(O)nc(N)nc21)OCP(=O)(O)O`, the CC50 [7] is reported as greater than 1000 µM, the IC50 (Human betaherpesvirus 5 [19]) is reported as “Not Active” and the CC50 [3] is reported as greater than 300 µM. The IC50 (Human alphaherpesvirus 2 [11]) was “Not Active”, the Selectivity index [5] was greater than 20 and the IC50 [10] was 49 µM. For the same compound, the CC50 (CCRF-CEM) was greater than 1590 µM and the CC50 [6] was 300 µM.
In the case of `[N-]=[N+]=NCC[C@@H](Cn1cnc2c(O)nc(N)nc21)OCP(=O)(O)O`, the CC50 [7] is reported as greater than 500 µM, the IC50 [16] is reported as “Not Active” and the IC50 (Human betaherpesvirus 5 [19]) is reported as “Not Active”. For the same compound, the CC50 [3] was 300 µM, the IC50 (Human alphaherpesvirus 2 [11]) was “Not Active” and the CC50 [6] was 300 µM.
With `Nc1nc(O)c2ncn(C[C@@H](OCP(=O)(O)O)C3CC3)c2n1` the CC50 [7] was 91 µM, the IC50 (Human alphaherpesvirus 2 [11]) was “Not Active” and the IC50 [13] was “Not Active”. The CC50 [6] was 300 µM.
With `CC[C@@H](Cn1cnc2c(O)nc(N)nc21)OCP(=O)(O)O` the CC50 [7] was greater than 500 µM, the IC50 (Human betaherpesvirus 5 [19]) was “Not Active” and the CC50 [3] was 300 µM. The IC50 (Human alphaherpesvirus 2 [11]) was “Not Active”, the Selectivity index [5] was greater than 2 and the IC50 [10] was 252 µM. For the same compound, the CC50 [6] was 300 µM.
`C[C@@H](Cn1cnc2c(O)nc(N)nc21)OCP(=O)(O)O` gave an IC50 (Human betaherpesvirus 5 [1]) of 16 µM, an IC50 (Human alphaherpesvirus 2 [2]) of 43 µM and a CC50 [3] greater than 330 µM. It also gave an IC50 [4] of 12 µM, a Selectivity index [5] of 25 and a CC50 (CCRF-CEM) of 12 µM. For the same compound, the CC50 [6] was greater than 330 µM.

Source: ChEMBL document CHEMBL1126801, “Synthesis and antiviral activity of 2'-substituted 9-[2-(phosphonomethoxy)ethyl]guanine analogues” (J Med Chem, 1993)
